# Assay results pooled from the literature.
# Protocols differ between the studies behind these lines.
# Target: Serine/threonine-protein kinase 35 (STK35, Homo sapiens, UniProt Q8TDR2)
SMILES,effect on,method,concentration,remaining binding
CC1CCCN1c1nccc(-c2cnn3ncccc23)n1 (stereo not shown),binding,,1 µM,88%
Cc1c[nH]c2nccc(Oc3c(F)cc(Nc4cc(Cl)nc(N)n4)cc3F)c12,cell-free assay,competition with immobilised ligand,0.1 µM,94%
O=C(NCCCN1CCOCC1)c1ccc(Nc2nccc(-c3cc4ccccc4s3)n2)cc1,binding,competition with immobilised ligand,1 µM,92%
Nc1ncc2c(n1)-c1c([nH]c3ccc(C#CC4CC4)cc13)CCCC2,binding,competition with immobilised ligand,1 µM,100%
C=CC(=O)N1CCC(C(=O)NCC(=O)N2CCN(c3nc(-c4cnc(N)nc4C(F)F)nc(N4CCOCC4)n3)CC2)CC1,binding,competition with immobilised ligand,1 µM,93%
CN(C)c1nccc(-c2cnn3ncccc23)n1,binding,,1 µM,100%
COc1cnc(Nc2cccc(S(N)(=O)=O)c2)nc1N1CCN(c2ccccc2)CC1,binding,competition with immobilised ligand,1 µM,100%
Cc1cnc(Nc2ccc(C(=O)N3CCC(N4CCCC4)CC3)cc2)nc1-c1cc2ccccc2s1,binding,competition with immobilised ligand,1 µM,79%
CCOC(=O)c1cc2cc(-c3cc(C(=O)NCc4ccc(C(=O)O)cc4)nn3C)ccc2[nH]1,cell-free assay,competition with immobilised ligand,0.1 µM,94%
c1cncc(-c2cccc(Nc3nccc(NC4CCCCC4)n3)c2)c1,binding,competition with immobilised ligand,10 µM,86%
CN1CCN(c2cnc3c(C4CCN(C(=O)c5ccc(OC(F)(F)F)cc5N)CC4)ncnc3c2)CC1,cell-free assay,competition with immobilised ligand,1 µM,100%
O=C(c1ccc(Nc2nccc(-c3cc4ccccc4s3)n2)cc1)N1CCC(N2CCCC2)CC1,binding,competition with immobilised ligand,1 µM,100%
CN(CCCC(F)(F)F)c1nccc(-c2cnn3ncccc23)n1,binding,,1 µM,100%
CCN1CCN(Cc2ccc(C(=O)Nc3ccc(C)c(Oc4ccc5c(c4)CC(=O)N5)c3)cc2C(F)(F)F)CC1,binding,competition with immobilised ligand,1 µM,72%
C[C@@H]1CCN(c2nccc(-c3cnn4ncccc34)n2)C1,binding,,1 µM,72%
O=C(NCC1CCOCC1)c1n[nH]cc1NC(=O)c1c(F)cccc1F,binding,competition with immobilised ligand,1 µM,92%
Cn1nc(C(F)(F)F)cc1-c1cnc(N2CCc3cc(S(=O)(=O)Nc4c(F)cc(Cl)cc4F)cc(N4CCCC4=O)c32)nc1,cell-free assay,competition with immobilised ligand,1 µM,100%
c1cnn2ncc(-c3ccnc(N4CCC45COC5)n3)c2c1,binding,,1 µM,100%
CCC(=O)N[C@H]1CC[C@@H](C(=O)N(C)c2ccc(-c3nc4ccccc4o3)cc2)C1,cell-free assay,competition with immobilised ligand,1 µM,88%
N[C@H]1CCN(c2nccc(-c3cnn4ncccc34)n2)C1,binding,,1 µM,89%
Cc1nccc(COC(=O)N2C[C@@H]3[C@@H](CNC(=O)c4ccc5[nH]nnc5c4)[C@@H]3C2)n1,cell-free assay,competition with immobilised ligand,1 µM,83%
CN(C)c1nccc(-c2cnc3ncccn23)n1,binding,,1 µM,100%
